Reference: PMC4278051 (Journal of Breast Cancer, 2014)

What was measured:
TRPV1 [1] = conditions: ref 23 (Rigoni et al.); cited from earlier work
MCF-7 cells = experiment: MTT reduction proliferation assay; format: cell-based, human; conditions: 2, 24, 48 and 72 hours; for MCF-7 cell growth rate / viability compared to the controls (MTT): increasing concentrations (10^-10-10^-4 M capsaicin, capsazepine; 10^-10-10^-6 M RTX, 5-I-RTX), p<0.05, n=6
How it was run: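 MCF-7 cells grown in DMEM with 20% FBS were seeded at 5×10^3 cells/100 µL in 96-well plates. Cells were exposed to test compound at increasing concentrations (10-10 up to 10^-4 or 10^-6 M, by compound) and assayed at 2, 24, 48 and 72 h. MTT was added for 4 h at 37 °C, 5% CO2, and formazan was dissolved in DMSO for 10 min at RT. OD was read at 570 nm (n=6, mean±SEM) and analysed by Kruskal-Wallis with Dunn post-test.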

TRPV1 [2] = molecular target: T1, TRPV1 (Homo sapiens, UniProt Q8NER1); experiment: Inhibition of RTX induced ^45Ca^2+ uptake by antagonists in MCF-7; format: cell-based; conditions: in the presence of RTX 2 nM, n=4
T1 sequence (Q8NER1 whole entry): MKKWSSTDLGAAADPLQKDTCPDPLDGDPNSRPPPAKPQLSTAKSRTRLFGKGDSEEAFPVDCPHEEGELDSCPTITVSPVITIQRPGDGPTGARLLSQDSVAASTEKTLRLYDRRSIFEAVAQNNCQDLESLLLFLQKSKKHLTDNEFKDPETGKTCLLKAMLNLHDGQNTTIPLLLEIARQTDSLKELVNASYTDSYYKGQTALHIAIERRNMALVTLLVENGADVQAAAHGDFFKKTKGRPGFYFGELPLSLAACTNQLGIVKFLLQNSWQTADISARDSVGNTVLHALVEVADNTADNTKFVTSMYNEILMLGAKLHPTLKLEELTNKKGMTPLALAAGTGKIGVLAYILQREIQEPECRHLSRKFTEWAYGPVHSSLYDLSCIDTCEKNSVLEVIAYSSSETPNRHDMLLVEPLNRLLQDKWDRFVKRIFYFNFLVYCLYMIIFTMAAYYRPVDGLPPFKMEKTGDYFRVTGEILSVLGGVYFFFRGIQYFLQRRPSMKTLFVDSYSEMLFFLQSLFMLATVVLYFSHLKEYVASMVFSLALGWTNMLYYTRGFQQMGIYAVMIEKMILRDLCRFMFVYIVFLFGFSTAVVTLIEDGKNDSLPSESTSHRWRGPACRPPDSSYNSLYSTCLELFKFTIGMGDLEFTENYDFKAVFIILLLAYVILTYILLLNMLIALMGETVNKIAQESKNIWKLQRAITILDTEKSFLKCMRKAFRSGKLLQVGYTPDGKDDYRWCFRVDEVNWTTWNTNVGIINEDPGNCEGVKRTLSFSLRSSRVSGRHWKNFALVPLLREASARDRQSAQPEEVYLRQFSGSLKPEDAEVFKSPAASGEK

[3] = molecular target: transient receptor potential vanilloid 1 (Homo sapiens, UniProt Q8NER1); experiment: Competition; conditions: inhibition of 1.2 nM ^3[H]RTX binding, MCF-7 membranes, Cheng-Prussoff
Chain of transient receptor potential vanilloid 1 (Q8NER1 whole entry): as above

TRPV1 [4] = molecular target: T1, TRPV1; experiment: ^45Ca^2+ uptake assay, stimulation by agonists in MCF-7; format: cell-based; conditions: for E max of Ca^2+ uptake: 20 minutes at 37℃, 10^-11-10^-3 M, n=4

For C=C(C)[C@]12C[C@@H](C)[C@@]34O[C@](Cc5ccccc5)(O[C@@H]1[C@@H]3C=C(COC(=O)Cc1cc(I)c(O)c(OC)c1)C[C@]1(O)C(=O)C(C)=C[C@@H]41)O2 [5-I-RTX, 5-iodoresiniferatoxin], the “Potency relative to the antagonist capsazepine (times more potent)” value (TRPV1 [1]) is listed as 20, the “MCF-7 cell growth rate / viability compared to the controls (MTT)” value (MCF-7 cells) is listed as “significant decrease” and the “E max of Ca^2+ influx inhibition” value (TRPV1 [2]) is listed as 108.3%. For the same molecule, the Ki [3] was 0.056 nM.

For C=C(C)[C@]12C[C@@H](C)[C@@]34O[C@](Cc5ccccc5)(O[C@@H]1[C@@H]3C=C(COC(=O)Cc1ccc(O)c(OC)c1)C[C@]1(O)C(=O)C(C)=C[C@@H]41)O2 [RTX, resiniferatoxin], the “Time dependence of MCF-7 growth inhibition (MTT)” value (MCF-7 cells) was “time-dependent behavior”, the “MCF-7 cell growth rate / viability compared to the controls (MTT)” value (MCF-7 cells) was “significant decrease” and the EC50 (TRPV1 [4]) was 24 nM. For the same molecule, the “E max of Ca^2+ uptake” value (TRPV1 [4]; ^45Ca^2+ uptake) was 777.0 cpm.

In the case of Oc1cc2c(cc1O)CN(C(=S)NCCc1ccc(Cl)cc1)CCC2 [Capsazepine, capsazepine], the “MCF-7 cell growth rate / viability compared to the controls (MTT)” value (MCF-7 cells) is reported as “significant decrease”.

With COc1cc(CNC(=O)CCCC/C=C/C(C)C)ccc1O [Capsaicin, capsaicin] the “MCF-7 cell growth rate / viability compared to the controls (MTT)” value (MCF-7 cells) was “significant decrease” and the “E max of Ca^2+ uptake” value (TRPV1 [4]; ^45Ca^2+ uptake) was 478.8 cpm.

For CCCCC/C=C\C/C=C\C/C=C\C/C=C\CCCC(=O)NCCO [Anandamide, anandamide], the EC50 (TRPV1 [4]) was 110 nM, the “Agonist character at TRPV1 expressed in MCF-7, from E max of calcium uptake” value (TRPV1 [4]; ^45Ca^2+ uptake) was “full agonist” and the “E max of Ca^2+ uptake” value (TRPV1 [4]; ^45Ca^2+ uptake) was 557.0 cpm.
